This note sets out measurements from ChEMBL document CHEMBL3421564, “Synthesis and biological evaluation of indolyl-pyridinyl-propenones having either methuosis or microtubule disruption activity” (2015).

Active and inactive are the calls of the source. The calls are words filed in the database; no cut-off is given here.

Assay [1] deals with T1, Tubulin (Homo sapiens) (UniProt P68371+Q9H4B7+P0DPH7+P68366+Q13509+Q71U36+P04350+Q3ZCM7+P07437+P68363+Q9BQE3+Q6PEY2+Q13885+Q9BVA1+Q9BUF5). As to the kind of experiment: Inhibition of tubulin polymerization in human U251 cells at 3 uM after 4 hrs by immunoblot analysis. It is filed as cell-based. The following applies: U-251. Put shortly:
(§1)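 Seeded at 1.4 × 10^6 cells per 10 cm dish and treated one day later for 4 h, DMSO control. Cells scraped into 37 °C lysis buffer (100 mM PIPES pH 6.9, 5 mM MgCl2, 1 mM EGTA, 30% glycerol, detergents, 2 mM GTP, protease inhibitors) and spun at 100000g for 1 h at 37 °C. Pellet (polymer) and supernatant tubulin measured by anti-α-tubulin immunoblot with chemiluminescence. Polymer fraction expressed as % of DMSO control; mean ± S.D. of three experiments, two-tailed t test.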

Assay [2] has as its target T1, Tubulin (Homo sapiens). The assay is described as follows: Inhibition of tubulin polymerization in human U251 cells at 0.1 uM after 4 hrs by immunoblot analysis. The class given is cell-based. The conditions noted are these: U-251. Put shortly: as §1
For orientation: In western blotting, separated proteins are transferred to a membrane and probed.

Assay [3] relates to U-251. The assay is described as follows: Growth inhibition of human U251 cells at 10 uM after 24 hrs sulphorhodomine B colorimetric assay. It is filed as functional, cell-based.
Assay [4] relates to U-251. As to the kind of experiment: Induction of methuosis in human U251 cells assessed as cytoplasmic vacuolization at 2.5 uM up to 48 hrs by phase contrast microscopy. The class given is functional, cell-based. Put shortly:
(§2)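 Live U251 cells seeded at 10^5 per 35 mm dish; fresh medium with compound added after 1 day, DMSO vehicle control. Phase-contrast images taken at set intervals after drug addition (4 h to 48 h). Vacuolization, blebbing, rounding and detachment scored by eye.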

Assay [5] has as its system U-251. As to the kind of experiment: Induction of methuosis in human U251 cells assessed as small cytoplasmic vacuolization and extensive blebbing of the plasma membrane at 2.5 uM after 4 hrs by phase contrast microscopy.
Assay [6] relates to U-251. As to the kind of experiment: Induction of methuosis in human U251 cells assessed as cytoplasmic vacuolization at 2.5 uM within 4 hrs by phase contrast microscopy. The class given is functional, cell-based. Put shortly: as §2

On to `CCCOC(=O)c1[nH]c2ccc(OC)cc2c1/C=C/C(=O)c1ccncc1`, for which the inhibition entry in assay [1] is “Active”. For the same compound, the inhibition entry in assay [2] is “inactive”.
As to `NCc1ccc2[nH]cc(/C=C/C(=O)c3ccncc3)c2c1`, in assay [3], the “growth inhibition (GI)” value is “inactive”. Further, in assay [4], the outcome was inactive.
Turning to `COc1ccc2[nH]c(C(=O)O)c(/C=C/C(=O)c3ccncc3)c2c1`, the “growth inhibition (GI)” value in assay [3] is “inactive”. Besides, the result in assay [5] was Active.
For the compound `CCOC(=O)c1[nH]c2ccc(OC)cc2c1/C=C/C(=O)c1ccncc1`, the inhibition result in assay [1] is “Active”. In assay [2], the inhibition result is “inactive”.
`CCCCOc1ccc2[nH]c(C)c(/C=C/C(=O)c3ccncc3)c2c1`: the “growth inhibition (GI)” value in assay [3] is “inactive”. Also, the result in assay [4] was Active.
As to `CCCOc1ccc2[nH]c(C)c(/C=C/C(=O)c3ccncc3)c2c1`, the inhibition result in assay [2] is “inactive”.
Same read-out and setting: as for `COc1ccc2[nH]c(C)c(/C=C/C(=O)c3ccncc3)c2c1`, the entry is “inactive”.
`COc1ccc2[nH]c(C(F)(F)F)c(/C=C/C(=O)c3ccncc3)c2c1`: in assay [1], the inhibition result was “Active”. The inhibition result in assay [2] was “inactive”.
On to `Cc1[nH]c2ccc(N)cc2c1/C=C/C(=O)c1ccncc1`, for which the “growth inhibition (GI)” value in assay [3] was “inactive”. The result in assay [6] was inactive.
